Source: ChEMBL document CHEMBL1909630, “Azaxanthene based selective glucocorticoid receptor modulators: design, synthesis, and pharmacological evaluation of (S)-4-(5-(1-((1,3,4-thiadiazol-2-yl)amino)-2-methyl-1-oxopropan-2-yl)-5H-chromeno[2,3-b]pyridin-2-yl)-2-fluoro-N,N-dimethylbenzamide (BMS-776532) and its methylene homologue …” (J Med Chem, 2011)

What was measured:
Glucocorticoid receptor [1] = target: T1, Glucocorticoid receptor (Homo sapiens, UniProt P04150); test: Displacement of GS-red from glucocorticoid receptor by fluorescence polarization assay
T1 sequence (P04150 whole entry): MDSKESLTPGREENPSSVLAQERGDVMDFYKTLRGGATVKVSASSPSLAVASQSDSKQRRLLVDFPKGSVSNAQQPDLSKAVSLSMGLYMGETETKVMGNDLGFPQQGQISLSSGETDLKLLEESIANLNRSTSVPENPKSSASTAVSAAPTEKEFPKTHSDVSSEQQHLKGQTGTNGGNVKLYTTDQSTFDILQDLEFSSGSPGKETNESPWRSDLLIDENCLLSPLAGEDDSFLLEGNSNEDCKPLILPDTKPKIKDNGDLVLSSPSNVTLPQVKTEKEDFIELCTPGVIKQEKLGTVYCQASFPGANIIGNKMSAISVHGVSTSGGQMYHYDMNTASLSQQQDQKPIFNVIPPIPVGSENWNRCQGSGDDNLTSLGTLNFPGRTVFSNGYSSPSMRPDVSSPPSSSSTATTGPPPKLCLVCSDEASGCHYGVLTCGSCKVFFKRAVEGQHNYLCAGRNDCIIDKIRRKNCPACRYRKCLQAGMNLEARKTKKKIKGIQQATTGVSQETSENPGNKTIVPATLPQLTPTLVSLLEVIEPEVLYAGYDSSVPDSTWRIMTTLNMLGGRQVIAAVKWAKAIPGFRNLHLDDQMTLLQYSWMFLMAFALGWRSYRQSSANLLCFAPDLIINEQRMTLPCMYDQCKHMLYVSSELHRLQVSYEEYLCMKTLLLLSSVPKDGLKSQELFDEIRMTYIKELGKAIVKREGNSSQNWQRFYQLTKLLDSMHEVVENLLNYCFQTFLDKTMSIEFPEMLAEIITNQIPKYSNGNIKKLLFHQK

Glucocorticoid receptor [2] = target: T1, Glucocorticoid receptor; test: Transrepression activity at glucocorticoid receptor alpha in phorbol myristate acetate-stimulated human A549 cells assessed as inhibition of AP1 response element by luciferase reporter gene assay; type: cell-based
Glucocorticoid receptor [3] = target: T1, Glucocorticoid receptor; test: Transactivation activity at GR-alpha in human NP1 Hela cells assessed as induction of GAL4-DBD after 20 hrs by luciferase reporter gene assay; type: cell-based
Glucocorticoid receptor [4] = target: T1, Glucocorticoid receptor; test: Transactivation activity at glucocorticoid receptor alpha human 13D3/Huh7 cells assessed as induction of TAT activity after 4 hrs by spectrophotometry; type: cell-based, Huh-7
Glucocorticoid receptor [5] = target: T1, Glucocorticoid receptor; test: Transactivation activity at GR-alpha in human NP1 Hela cells assessed as inhibition of GAL4-DBD after 20 hrs by luciferase reporter gene assay; type: cell-based
Glucocorticoid receptor [6] = target: T1, Glucocorticoid receptor; test: Transrepression activity at glucocorticoid receptor alpha in IL-1beta-stimulated human A549 cells assessed as inhibition of NFkappaB-dependent E-selectin transcription by luciferase reporter gene assay; type: cell-based
Blood [7] = test: Antiinflammatory activity in human whole blood assessed as inhibition of LPS-induced TNFalpha production after overnight incubation by ELISA; type: functional, tissue-based
Procedure, shortened: (§1)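 Whole blood from two donors per experiment was collected into ACD-A. Compounds were added and the blood was incubated about 20 h at 37 °C under 5% CO2. Blood was then stimulated for 5 h with LPS (final 100 ng/mL, for TNFα) or IL-1β (final 10 ng/mL, for IL-8). Plasma TNFα or IL-8 was measured by ELISA. Efficacy was expressed as % of dexamethasone, and values are means of at least two experiments.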

Blood [8] = test: Antiinflammatory activity in human whole blood assessed as inhibition of LPS-induced TNFalpha production after overnight incubation by ELISA relative to Dexamethasone; type: functional; procedure, shortened: as §1
Blood [9] = test: Antiinflammatory activity in human whole blood assessed as inhibition of TNF-alpha-induced IL-8 production after overnight incubation by ELISA; type: functional, tissue-based
Blood [10] = test: Antiinflammatory activity in human whole blood assessed as inhibition of TNF-alpha-induced IL-8 production after overnight incubation by ELISA relative to dexamethasone; type: functional
Blood [11] = test: Antiinflammatory activity in human whole blood assessed as inhibition of IL-1beta-induced IL-8 production after overnight incubation by ELISA; type: functional, tissue-based; procedure, shortened: as §1
Blood [12] = test: Antiinflammatory activity in human whole blood assessed as inhibition of IL-1beta-induced IL-8 production after overnight incubation by ELISA relative to Dexamethasone; type: functional; procedure, shortened: as §1

SMILES	Ki (Glucocorticoid receptor [1])	EC50 (Glucocorticoid receptor [2])	EC50 (Glucocorticoid receptor [3])	EC50 (Glucocorticoid receptor [4])	EC50 (Glucocorticoid receptor [5])	EC50 (Glucocorticoid receptor [6])	EC50 (Blood [7])	EC50 (Blood [9])	EC50 (Blood [11])	Imax (Blood [8])	Imax (Blood [10])	Imax (Blood [12])
CC(=O)c1ccc(-c2ccc3c(n2)Oc2ccccc2[C@@H]3C(C)(C)C(=O)Nc2nncs2)cc1F	6 nM	42 nM	> 10000 nM	> 5000 nM	134 nM	–	–	–	–	–	–	–
CC(C)(C(=O)Nc1nncs1)[C@H]1c2ccccc2Oc2nc(-c3ccc(C(=O)N4CCC(F)(F)C4)c(F)c3)ccc21	2.53 nM	37.9 nM	192 nM	1990 nM	99.3 nM	20.6 nM	4020 nM	3070 nM	2490 nM	78%	67%	81%
CN(C)C(=O)c1ccc(-c2ccc3c(c2)Oc2ccccc2C3C(C)(C)C(=O)Nc2nncs2)nc1 (racemic)	4.1 nM	58 nM	382 nM	> 5000 nM	162 nM	–	–	–	–	–	–	–
CNC(=O)c1ccc(-c2ccc3c(n2)Oc2ccccc2[C@@H]3C(C)(C)C(=O)Nc2nncs2)cc1	9.17 nM	167 nM	> 10000 nM	> 5000 nM	806 nM	216 nM	–	–	–	–	–	–
Cc1ccccc1-c1ccc2c(n1)Oc1ccccc1[C@@H]2C(C)(C)C(=O)Nc1nncs1	10.5 nM	122 nM	> 10000 nM	> 5000 nM	1560 nM	> 5000 nM	–	–	–	–	–	–
CC(C)(C(=O)Nc1nncs1)C1c2ccccc2Oc2ncccc21 (racemic)	412 nM	–	–	–	–	–	–	–	–	–	–	–
CC(C)(C(=O)Nc1nncs1)[C@H]1c2ccccc2Oc2nc(-c3ccc(C(N)=O)cc3)ccc21	–	> 10000 nM	> 10000 nM	> 5000 nM	202 nM	–	–	–	–	–	–	–
CCN(C)C(=O)c1ccc(-c2ccc3c(n2)Oc2ccccc2[C@H]3C(C)(C)C(=O)Nc2nncs2)cc1Cl	15.7 nM	124 nM	702 nM	2400 nM	721 nM	64.9 nM	–	–	–	–	–	–
CN(C)C(=O)c1cnc(-c2ccc3c(c2)Oc2ccccc2C3C(C)(C)C(=O)Nc2nncs2)nc1 (racemic)	4.2 nM	183 nM	596 nM	–	592 nM	–	–	–	–	–	–	–
CC(C)(C(=O)Nc1nncs1)[C@H]1c2ccccc2Oc2nc(-c3ccc(C(=O)O)cc3)ccc21	15.4 nM	544 nM	> 10000 nM	–	> 5000 nM	1090 nM	–	–	–	–	–	–
Cc1cccc(-c2ccc3c(n2)Oc2ccccc2[C@@H]3C(C)(C)C(=O)Nc2nncs2)c1	24 nM	654 nM	> 10000 nM	> 5000 nM	1560 nM	> 5000 nM	–	–	–	–	–	–
Cc1ccc(-c2ccc3c(n2)Oc2ccccc2[C@@H]3C(C)(C)C(=O)Nc2nncs2)cc1	2.5 nM	46.8 nM	2210 nM	> 5000 nM	260 nM	26.6 nM	–	–	–	–	–	–
CN(C)C(=O)c1ccc(-c2ccc3c(c2)Oc2ccccc2C3C(C)(C)C(=O)Nc2nncs2)cc1 (racemic)	8.6 nM	77.9 nM	> 10000 nM	> 5000 nM	610 nM	74.9 nM	–	–	–	–	–	–
C[C@@H]1C[C@H]2[C@@H]3CCC4=CC(=O)C=C[C@]4(C)[C@@]3(F)[C@@H](O)C[C@]2(C)[C@@]1(O)C(=O)CO [DEXAMETHASONE]	–	–	–	–	–	–	6.9 nM	–	5.1 nM	–	–	–
CN(C)C(=O)c1ccc(-c2ccc3c(n2)Oc2ccccc2[C@H]3C(C)(C)C(=O)Nc2nncs2)cc1	–	> 10000 nM	> 10000 nM	> 5000 nM	1740 nM	–	–	–	–	–	–	–
CC(C)(C(=O)Nc1nncs1)[C@H]1c2ccccc2Oc2nc(-c3ccccc3)ccc21	–	> 1500 nM	> 10000 nM	> 5000 nM	187 nM	–	–	–	–	–	–	–
CC(C)(C(=O)Nc1nncs1)[C@@H]1c2ccccc2Oc2nc(-c3ccc(O)cc3)ccc21	5.7 nM	90.8 nM	> 10000 nM	–	201 nM	108 nM	–	–	–	–	–	–
COc1ccc(-c2ccc3c(n2)Oc2ccccc2[C@H]3C(C)(C)C(=O)Nc2nncs2)cc1	49.5 nM	> 10000 nM	> 10000 nM	> 5000 nM	4360 nM	355 nM	–	–	–	–	–	–

Further compounds by falling EC50 (Glucocorticoid receptor [2]), results first:

Ki (Glucocorticoid receptor [1])	EC50 (Glucocorticoid receptor [2])	EC50 (Glucocorticoid receptor [3])	EC50 (Glucocorticoid receptor [4])	EC50 (Glucocorticoid receptor [5])	EC50 (Glucocorticoid receptor [6])	EC50 (Blood [7])	EC50 (Blood [9])	EC50 (Blood [11])	SMILES	Imax (Blood [8])	Imax (Blood [10])	Imax (Blood [12])
5.48 nM	34.1 nM	> 10000 nM	> 5000 nM	408 nM	157 nM	819 nM	> 20000 nM	> 20000 nM	CNC(=O)c1ccc(-c2ccc3c(n2)Oc2ccccc2[C@@H]3C(C)(C)C(=O)Nc2nncs2)cc1F	58%	15%	35%
4 nM	28.6 nM	206 nM	> 5000 nM	196 nM	22.8 nM	–	–	–	CCS(=O)(=O)c1ccc(-c2ccc3c(n2)Oc2ccccc2[C@@H]3C(C)(C)C(=O)Nc2nncs2)cc1	–	–	–
1.2 nM	28.3 nM	> 10000 nM	> 5000 nM	105 nM	21.3 nM	–	–	–	COc1ccc(-c2ccc3c(n2)Oc2ccccc2[C@@H]3C(C)(C)C(=O)Nc2nncs2)cc1	–	–	–
1.68 nM	27.5 nM	> 10000 nM	> 5000 nM	204 nM	25.6 nM	5470 nM	> 20000 nM	3190 nM	CC(C)(C(=O)Nc1nncs1)[C@H]1c2ccccc2Oc2nc(-c3ccc(C(=O)N4CCCCC4)c(F)c3)ccc21	73%	45%	27%
1.96 nM	25 nM	177 nM	389 nM	205 nM	29.2 nM	886 nM	1300 nM	238 nM	CC(C)(C(=O)Nc1nncs1)[C@H]1c2ccccc2Oc2nc(-c3ccc(C(=O)N4CCCC4)c(F)c3)ccc21	80%	61%	86%
1 nM	17.7 nM	108 nM	732 nM	27 nM	8.3 nM	–	–	–	CCc1ccc(-c2ccc3c(n2)Oc2ccccc2[C@H]3C(C)(C)C(=O)Nc2nncs2)cc1	–	–	–
0.67 nM	17.4 nM	32.4 nM	740 nM	36.7 nM	7.8 nM	78.5 nM	–	–	CCN(C)C(=O)c1ccc(-c2ccc3c(n2)Oc2ccccc2[C@H]3C(C)(C)C(=O)Nc2nncs2)cc1	100%	–	–
1.3 nM	15.7 nM	273 nM	> 5000 nM	167 nM	28.6 nM	–	–	–	CC(C)(C(=O)Nc1nncs1)[C@H]1c2ccccc2Oc2nc(-c3ccc(C(=O)N4CCCCC4)cc3)ccc21	–	–	–
3.8 nM	13.6 nM	926 nM	–	242 nM	20 nM	–	–	–	CN(C)c1ccc(-c2ccc3c(n2)Oc2ccccc2[C@@H]3C(C)(C)C(=O)Nc2nncs2)cc1	–	–	–
2.6 nM	12.4 nM	39.2 nM	–	28.6 nM	6.3 nM	–	–	–	CC(C)(C(=O)Nc1nncs1)[C@H]1c2ccccc2Oc2nc(-c3ccc(C(=O)N4CCOCC4)cc3)ccc21	–	–	–
2.9 nM	6.2 nM	75.4 nM	1100 nM	31 nM	10.2 nM	–	–	–	CC(=O)c1ccc(-c2ccc3c(n2)Oc2ccccc2[C@@H]3C(C)(C)C(=O)Nc2nncs2)cc1	–	–	–
